Data on two compounds can be found in paper PMC7152711 (EBioMedicine, 2020).

Where two headings read alike, the source gives them in different places. Some results are limits rather than exact numbers.

Series [1] has as its system cystic echinococcosis. Particulars: clinical study ref 5; cited from earlier work.
Series [2] in a line: Tolerability, body weight and blood parameters, oral study. In kind it is in vivo, mice. The gist of the method:
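In the oral study, infected BALB/c mice (n = 10 per group) were gavaged daily for 30 days with test compound in water, albendazole in 0.5% carboxymethyl cellulose, or water alone. Mice were monitored for morbidity signs and behaviour. Two weeks after treatment, plasma was collected, and body, liver, kidney and thymus weights were recorded.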

Series [3] relates to E. granulosus ss cysts. Briefly: Transmission electron microscopy of cysts from treated mice. In kind it is in vivo, Echinococcus granulosus sensu stricto. The gist of the method: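 Cysts came from infected BALB/c mice given test compound at 57 mg/kg, either i.p. once daily for 3 days or by gavage daily for 30 days, and from albendazole-treated (50 mg/kg p.o.) and untreated mice. Cyst ultrastructure was examined by transmission electron microscopy, covering the laminated layer, tegument, germinal layer and microtriches.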

In series [4] the test system is E. granulosus ss cysts. The series is described as follows: In vivo efficacy, oral administration, secondarily infected mice. More on the design: species or system Echinococcus granulosus sensu stricto. In short, it runs like this: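 Microcyst-infected female BALB/c mice (3 months post-infection), 10 per group, were gavaged once daily for 30 days with 0.2 ml. Test compound 57 mg/kg was given in deionised water, albendazole 50 mg/kg in 0.5% carboxymethyl cellulose, and controls received deionised water. Necropsy 2 weeks post-treatment. Cysts were weighed and scored alive or dead by morphological type. One-way ANOVA or Kruskal-Wallis test.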

For series [5], the system named is E. granulosus ss protoscoleces (PSCs). The series is described as follows: E. granulosus ss PSC killing assay. In kind it is cell-based, Echinococcus granulosus sensu stricto. Particulars: Echinococcus granulosus, 24 h, read-out: LC50 (protoscolicidal activity). In short, it runs like this: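 Protoscoleces were aspirated from cysts in naturally infected sheep livers and cultured by a prior method. Wells held 200 PSCs; test compound from a 10× aqueous stock, final 34–114 μM; medium-only control. Incubation was 24 h at 37 °C, 5% CO2. Viability: 0.1% methylene blue for 5 min, with blue PSCs scored dead under an inverted microscope. Triplicate; LC50 by nonlinear regression.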

The subject of series [6] is E. granulosus ss PSCs. Briefly: TUNEL assay in PSCs. Type of series: cell-based. Particulars: 100 µM, 24 h.
Series [7] concerns the target CYP2C9 (Homo sapiens, UniProt P11712). Briefly: CYP450 inhibition assay, human liver microsomes. In kind it is in vitro ADME. Background: Liver microsomes are vesicles of endoplasmic reticulum, rich in cytochrome P450 enzymes.
Series [8] deals with E. granulosus ss PSCs. Briefly: DNA fragmentation assay in PSCs. Particulars: 50 μM, 24 h. In kind it is cell-based.
In series [9] the test system is Salmonella typhimurium strains. Conditions: cited from earlier work.
The target of series [10] is CYP2D6 (Homo sapiens, UniProt P10635). Briefly: CYP450 inhibition assay, human liver microsomes. In kind it is in vitro ADME.
Sequence of CYP2D6 (P10635 whole entry): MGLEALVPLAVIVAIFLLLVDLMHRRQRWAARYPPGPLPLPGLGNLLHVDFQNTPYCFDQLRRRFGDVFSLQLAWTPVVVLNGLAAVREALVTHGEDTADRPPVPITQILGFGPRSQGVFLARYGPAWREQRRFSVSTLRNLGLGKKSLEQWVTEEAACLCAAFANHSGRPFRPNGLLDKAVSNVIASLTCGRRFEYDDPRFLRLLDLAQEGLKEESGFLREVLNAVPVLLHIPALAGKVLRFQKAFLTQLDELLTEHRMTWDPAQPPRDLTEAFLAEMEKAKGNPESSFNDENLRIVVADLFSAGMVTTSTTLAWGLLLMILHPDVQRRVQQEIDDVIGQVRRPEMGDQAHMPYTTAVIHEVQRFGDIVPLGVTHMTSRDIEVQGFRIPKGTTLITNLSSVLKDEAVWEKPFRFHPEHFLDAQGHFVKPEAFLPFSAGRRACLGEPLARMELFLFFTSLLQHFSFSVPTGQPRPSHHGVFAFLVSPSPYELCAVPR
Series [11] has as its target T1, CYP1A2 (Homo sapiens, UniProt P05177).
T1 sequence (P05177 1-516): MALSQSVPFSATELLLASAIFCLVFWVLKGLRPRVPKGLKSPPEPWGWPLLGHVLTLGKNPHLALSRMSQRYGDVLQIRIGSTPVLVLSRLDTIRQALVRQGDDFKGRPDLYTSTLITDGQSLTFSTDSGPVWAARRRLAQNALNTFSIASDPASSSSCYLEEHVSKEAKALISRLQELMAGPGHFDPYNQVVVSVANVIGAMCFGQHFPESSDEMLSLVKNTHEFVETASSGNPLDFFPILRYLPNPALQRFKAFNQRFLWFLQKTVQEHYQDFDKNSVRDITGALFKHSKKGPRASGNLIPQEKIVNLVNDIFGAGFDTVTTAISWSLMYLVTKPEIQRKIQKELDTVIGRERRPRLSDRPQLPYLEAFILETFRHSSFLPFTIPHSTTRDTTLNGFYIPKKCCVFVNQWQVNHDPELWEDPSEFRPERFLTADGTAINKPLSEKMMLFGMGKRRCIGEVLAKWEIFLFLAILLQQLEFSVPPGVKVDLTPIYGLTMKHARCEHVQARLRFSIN
Briefly: CYP450 inhibition assay, human liver microsomes. In kind it is in vitro ADME.

For series [12] the following is noted: dogs, oral 24 mg/kg/day for 30 days ref 20; cited from earlier work.
The target of series [13] is CYP3A4 (Homo sapiens, UniProt P08684). Briefly: CYP450 inhibition assay, human liver microsomes. Type of series: in vitro ADME.
Sequence of CYP3A4 (P08684 whole entry): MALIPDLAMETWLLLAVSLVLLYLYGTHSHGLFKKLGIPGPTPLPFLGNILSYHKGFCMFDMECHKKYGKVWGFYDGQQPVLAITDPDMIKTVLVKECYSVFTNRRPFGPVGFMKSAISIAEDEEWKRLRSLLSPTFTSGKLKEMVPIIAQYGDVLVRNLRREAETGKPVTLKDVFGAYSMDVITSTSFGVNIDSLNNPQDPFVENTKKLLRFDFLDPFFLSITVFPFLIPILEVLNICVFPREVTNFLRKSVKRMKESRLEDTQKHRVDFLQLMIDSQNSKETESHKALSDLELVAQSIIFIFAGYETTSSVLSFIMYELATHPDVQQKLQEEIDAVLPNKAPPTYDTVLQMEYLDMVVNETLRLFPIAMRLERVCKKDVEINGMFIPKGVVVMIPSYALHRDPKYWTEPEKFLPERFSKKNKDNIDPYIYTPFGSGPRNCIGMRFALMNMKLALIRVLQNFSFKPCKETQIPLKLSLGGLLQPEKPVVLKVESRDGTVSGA
Series [14] in a line: In vivo pharmacokinetics and tissue distribution. The arrangement: species or system mice. Particulars: for Kp: male, ICR, mouse, intraperitoneal, 57 mg/kg. In short, it runs like this:
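Male ICR mice (20–22 g, 3 per time point) received a single 57 mg/kg i.p. dose. Plasma was precipitated with acetonitrile containing internal standards and centrifuged at 2600 g for 10 min at 4 °C. Liver and lung were homogenised in 4 volumes of 100 mM phosphate buffer, pH 7.4, and processed alike. Samples taken 0.25–48 h were measured by LC-MS/MS and analysed non-compartmentally.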

In series [15] the test system is caspase-3. Briefly: Caspase-3 activity assay in PSCs. In kind it is cell-based, E. granulosus. Particulars: 100 µM 24 h, vs vehicle controls.
The conditions of series [16]: dog, 28 days oral treatment ref 16; cited from earlier work.
The conditions of series [17]: rat, 28 days oral treatment ref 16; cited from earlier work.
A short description of series [18]: 28 days oral treatment NOAEL in the dog. Particulars: in vivo, 5 mg/kg/day.
Series [19] has as its target T2, E. granulosus ss topoisomerase I (Egtopo I) (Echinococcus granulosus, UniProt W6UT38).
T2 sequence (W6UT38 1-621): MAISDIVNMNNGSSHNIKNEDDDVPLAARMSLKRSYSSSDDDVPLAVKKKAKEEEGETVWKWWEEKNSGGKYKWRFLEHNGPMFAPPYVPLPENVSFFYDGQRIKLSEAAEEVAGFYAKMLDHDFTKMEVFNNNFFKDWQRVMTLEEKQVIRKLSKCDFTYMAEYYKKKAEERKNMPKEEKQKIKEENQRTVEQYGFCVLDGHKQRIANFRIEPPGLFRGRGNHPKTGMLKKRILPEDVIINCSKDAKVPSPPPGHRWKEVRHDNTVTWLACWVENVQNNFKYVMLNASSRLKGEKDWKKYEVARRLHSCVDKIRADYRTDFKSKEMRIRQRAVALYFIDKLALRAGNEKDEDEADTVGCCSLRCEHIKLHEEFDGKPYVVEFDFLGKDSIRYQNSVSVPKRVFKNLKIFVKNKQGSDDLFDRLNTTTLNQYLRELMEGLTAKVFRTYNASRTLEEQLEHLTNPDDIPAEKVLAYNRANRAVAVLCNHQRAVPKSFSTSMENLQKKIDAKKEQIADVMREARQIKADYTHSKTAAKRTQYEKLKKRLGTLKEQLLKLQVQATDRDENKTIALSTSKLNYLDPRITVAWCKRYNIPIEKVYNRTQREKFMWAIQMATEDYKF
The series is described as follows: Egtopo I-mediated DNA relaxation assay. Conditions: read-out: IC50 Egtopo I activity; relaxation of supercoiled pBR322, 30 min 37 °C. Type of series: biochemical, Echinococcus granulosus sensu stricto. In short, it runs like this:
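Kit-based relaxation assay with pBR322 (200 ng), Egtopo I (300 ng) and 0.1% BSA. Test compound at final 50, 100, 150, 200, 300, 400, 500 and 600 μM in assay buffer, 30 min at 37 °C. Stopped with 10% SDS plus loading buffer, run on 1% agarose and stained with ethidium bromide (5 μg/ml). IC50 from a nonlinear regression fit, n = 3.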

Series [20] in a line: Tolerability, organ weights and blood parameters, intraperitoneal study. Type of series: in vivo, mice. In short, it runs like this:
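Microcyst-infected female BALB/c mice were dosed i.p. once daily for 3 days with test compound in saline (14, 28, 57 mg/kg; n = 10) or saline (n = 12). During treatment they were watched for emaciation, hunched back, ruffled coat, appetite and behaviour changes. Two weeks post-treatment, plasma was taken for haematology and biochemistry, and liver, kidneys, thymus and body were weighed.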

Series [21] deals with CYP2C19 (Homo sapiens, UniProt P33261). The series is described as follows: CYP450 inhibition assay, human liver microsomes. In kind it is in vitro ADME.
Sequence of CYP2C19 (P33261 whole entry): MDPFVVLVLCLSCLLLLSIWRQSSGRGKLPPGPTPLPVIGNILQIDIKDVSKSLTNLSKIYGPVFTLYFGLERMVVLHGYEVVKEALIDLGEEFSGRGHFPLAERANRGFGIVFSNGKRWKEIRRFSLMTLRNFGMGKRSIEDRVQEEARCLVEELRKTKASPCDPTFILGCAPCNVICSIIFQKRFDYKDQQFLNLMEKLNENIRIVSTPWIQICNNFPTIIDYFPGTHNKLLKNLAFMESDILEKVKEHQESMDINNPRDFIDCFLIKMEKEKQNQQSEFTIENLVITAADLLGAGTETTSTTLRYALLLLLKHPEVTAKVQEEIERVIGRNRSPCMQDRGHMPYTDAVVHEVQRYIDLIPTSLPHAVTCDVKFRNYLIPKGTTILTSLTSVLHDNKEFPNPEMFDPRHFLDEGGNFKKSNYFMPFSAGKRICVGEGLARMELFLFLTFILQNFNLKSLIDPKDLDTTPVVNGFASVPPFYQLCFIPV
Series [22] relates to bone marrow. Particulars: mice, bone marrow ref 38, 39; cited from earlier work.
Series [23] concerns E. granulosus ss cysts. Briefly: In vivo efficacy, intraperitoneal administration, secondarily infected mice. The arrangement: species or system Echinococcus granulosus sensu stricto. The gist of the method:
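Female BALB/c mice, 6–8 weeks, were infected intraperitoneally with microcysts and randomised at 3 months. Test compound in saline at 14, 28 or 57 mg/kg (n = 10 each), 1.0 ml i.p. once daily for 3 days; saline controls n = 12. Necropsy 2 weeks post-treatment. Cysts were weighed, and viability was scored by morphology: type 1 alive, types 2–3 dead. Kruskal-Wallis test.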

A short description of series [24]: 28 days oral treatment NOAEL in the rat. Particulars: in vivo, 23 mg/kg/day.
The test system of series [25] is E. granulosus ss cysts. Briefly: Microinjection treatment of cysts. In kind it is in vivo, Echinococcus granulosus sensu stricto.
The mark [26] stands for this setting: 0 to 48 h, single 57 mg/kg i.p.

Sequence of CYP2C9 (P11712 whole entry, the tested form may be a part): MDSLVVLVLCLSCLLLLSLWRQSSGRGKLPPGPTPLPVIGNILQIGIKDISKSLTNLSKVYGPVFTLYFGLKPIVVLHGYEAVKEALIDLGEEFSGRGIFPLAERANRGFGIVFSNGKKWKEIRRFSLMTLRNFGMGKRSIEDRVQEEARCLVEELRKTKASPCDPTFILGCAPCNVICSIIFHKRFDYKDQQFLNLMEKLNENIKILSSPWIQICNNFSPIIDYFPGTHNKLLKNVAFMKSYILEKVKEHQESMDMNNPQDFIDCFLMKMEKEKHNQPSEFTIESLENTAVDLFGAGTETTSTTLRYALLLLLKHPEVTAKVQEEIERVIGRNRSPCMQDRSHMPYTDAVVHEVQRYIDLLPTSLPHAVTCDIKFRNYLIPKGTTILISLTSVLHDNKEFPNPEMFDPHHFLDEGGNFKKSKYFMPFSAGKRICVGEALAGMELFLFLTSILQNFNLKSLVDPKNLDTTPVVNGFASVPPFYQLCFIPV

`CCCSc1ccc2nc(NC(=O)OC)[nH]c2c1` [ABZ, albendazole]: the “CE cases that did not respond favorably to treatment” value in series [1] is listed as “approximately 40%”. Also, the body weight entry in [2] (ABZ 50 mg/kg p.o. 30 days) was “minor loss of body weight”. In addition, the “cyst ultrastructure (TEM)” value in [3] (ABZ 50 mg/kg, p.o.) was “did not exhibit obvious ultrastructural changes”. In series [4] (ABZ 50 mg/kg p.o. q.d. 30 days), this compound displayed a cyst mortality rate of 22.2% and a cyst weight reduction of 48.1%. In [5], the LC50 (as a rule, the concentration that kills 50% of the test population) turned out to be 79.2 ± 3.9 µM.
On to `COc1ccc2nc3cc(Cl)ccc3c(Nc3cc(CN4CCCC4)c(O)c(CN4CCCC4)c3)c2n1` [PND, pyronaridine], for which, in series [6], the “TUNEL staining (DNA fragmentation)” value is “abundant TdT dUTP nick-end labeling (TUNEL)-positive cells were observed”. Moreover, the IC50 (commonly the point on the concentration scale where inhibition reaches its midpoint) in series [7] was over 10 µM; in series [10], 1.53 µM; in series [11], over 10 µM; in series [13], over 10 µM; in series [19] it was 209.7 ± 1.1 µM; in series [21], over 10 µM. Further, the “DNA ladder on agarose gel” value in [8] is recorded as “a clear pattern of DNA fragmentation (DNA ladder) was observed”. Also, the Ames mutagenicity result was “evidence of bacterial mutagenicity” in [9] (strain TA1537 ref 40); “did not induce mutations” in [9] (strains TA100, TA98, TA1535 and TA1538 ref 40). For the same compound, the body weight result in [2] (PND 57 mg/kg p.o. 30 days) is listed as “minor loss of body weight”. The “cyst ultrastructure (TEM)” value in [3] (PND 57 mg/kg, both i.p. and p.o.) was “devastating damage of the cyst tissues”. Moreover, in [4] (PND 57 mg/kg p.o. q.d. 30 days), the “cysts killed (mortality rate)” value was 90.7%. Also, the “parasite wet weight reduction” value in series [4] (PND 57 mg/kg p.o. q.d. 30 days, vs vehicle control) was determined as 42.4%; in series [25] (200 μM microinjected, 30 days post-treatment, vs saline group), 52.3%. Further, in series [12], the tolerability result is “well tolerated”. The “average concentration in the liver” value in series [14] (setting [26]) amounted to 435.7 µmol/kg. Besides, the “average concentration in the lungs” value in [14] (setting [26]) was 122.5 µmol/kg. The same compound had an average plasma concentration in [14] (setting [26]) of 1.5 µM. Also, the Kp (as a rule, the ratio of the level in a tissue or fluid to that in plasma or blood) in series [14] (liver/plasma) turned out to be 290; in series [14] (lungs/plasma), 81.7. Also, the “increase in caspase-3 activity” value in series [15] is recorded as 20 fold. Also, the LC50 in series [5] is 49 ± 0.2 µM. The results for the “no observed adverse effect level (NOAEL)” value in [16] and in series [17] were 5 mg/kg/day and 23 mg/kg/day, respectively. Besides, the NOAEL – broadly, the highest dose or exposure tested at which no adverse effect was seen – at 28 days came to 2.7 mg/kg/day in series [18] and 3.7 mg/kg/day in series [24]. Besides, the “behaviour and adverse effects” value in [20] (14, 28, 57 mg/kg i.p. q.d. 3 days) is recorded as “without obvious adverse effects”. For the same compound, in series [20] (high-dosage group (57 mg/kg i.p.), vs control), the liver weight entry was “a minor increase in liver weight”. Moreover, the micronucleus frequency result in series [22] is “no increase in micronucleus frequency in the bone marrow”. The compound further came in with a cyst mortality in series [23] (57 mg/kg i.p. q.d. 3 days) of 100%. Further, the “wet cyst weight reduction” value in [23] (57 mg/kg i.p. q.d. 3 days, vs unmedicated mice) came out at 38.7%. In addition, in series [23] (14, 28 and 57 mg/kg i.p. q.d. 3 days), the growth of cysts result is reported as “successfully suppressed the growth of cysts”. The compound also came in with a cyst counts in [25] (200 μM microinjected, 35 cysts/mouse transferred, 30 days) of 6.4 ± 1.2. Moreover, the “cysts killed after microinjection” value in series [25] (microinjection with PND) is listed as “more than 90%”.
